# “Also recorded” adds a separate entry of the source. Like-named read-outs stand apart in the source and are kept apart here.
# How the values were obtained:
# GL261 tumors = conditions: cited from earlier work
# [1] = 26 (veliparib); ref 48 (E7016); cited from earlier work
# GBM22 = conditions: cited from earlier work
# [2] = system: GBM12 orthotopic xenografts; assay: GBM12 orthotopic xenograft survival; assay type: in vivo, mice; conditions: TMZ 50 mg/kg, rucaparib 1 mg/kg days 1-5 every 28 days × 3 cycles, placebo 16 days, p = 0.88
# GBM12 flank xenografts = assay: GBM12 flank xenograft tumor regrowth delay; assay type: in vivo, mice; conditions: TMZ 50 mg/kg days 1-5, rucaparib 1 mg/kg days 1-5, three 28 day cycles, placebo 32 days
# PDGF-driven glioma = conditions: higher drug delivery into brain in knockout mice; cited from earlier work
# [3] = biological target: T1, murine Breast Cancer Resistance Protein (BCRP1) (Mus musculus, UniProt Q7TMS5); assay: In vitro intracellular accumulation in BCRP1-overexpressing MDCKII cells; assay type: in vitro ADME; conditions: rucaparib 2 −M, prazosin 0.39 nM, 60 minutes at 37°C, mean ± SD, n = 5-6
# T1 sequence (Q7TMS5 1-657): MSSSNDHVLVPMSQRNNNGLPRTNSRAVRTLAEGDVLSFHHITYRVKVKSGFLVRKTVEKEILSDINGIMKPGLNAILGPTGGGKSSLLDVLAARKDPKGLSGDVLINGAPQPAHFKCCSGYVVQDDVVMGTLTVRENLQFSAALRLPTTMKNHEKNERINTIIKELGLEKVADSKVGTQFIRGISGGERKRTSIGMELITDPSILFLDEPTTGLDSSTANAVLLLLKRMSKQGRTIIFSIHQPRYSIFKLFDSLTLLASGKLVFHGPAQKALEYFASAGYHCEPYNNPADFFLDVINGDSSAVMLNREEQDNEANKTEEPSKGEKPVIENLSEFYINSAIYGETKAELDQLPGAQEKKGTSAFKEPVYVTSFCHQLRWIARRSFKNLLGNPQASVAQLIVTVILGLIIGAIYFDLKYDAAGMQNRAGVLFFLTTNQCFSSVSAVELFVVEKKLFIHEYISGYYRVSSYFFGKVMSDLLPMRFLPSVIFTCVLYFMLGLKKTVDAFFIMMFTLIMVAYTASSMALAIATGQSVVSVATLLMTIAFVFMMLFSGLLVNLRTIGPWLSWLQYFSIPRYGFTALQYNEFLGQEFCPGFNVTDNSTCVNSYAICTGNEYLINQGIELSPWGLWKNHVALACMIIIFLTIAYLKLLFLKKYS
# How it was run: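 MDCKII cells (vector control or murine Bcrp1-transfected) were seeded at 2 x 10^5/well and grown to 80% confluence. After washing in serum-free buffer, cells were preincubated 30 min ± 0.2 µM Ko143. They were then exposed to 2 µM test compound or 0.39 nM prazosin (substrate control) for 60 min at 37°C. Uptake was stopped with cold PBS and cells lysed in 1% Triton X-100. Intracellular drug was measured by LC-MS/MS and normalised to BCA protein; mean ± SD, n = 5-6.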
# [4] = assay type: in vivo, mice; conditions: for half-life: mouse, 1 mg/kg
# How it was run: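 Mice with orthotopic GBM12 xenografts got a single 1 mg/kg intraperitoneal dose. Plasma, liver and brain (tumour-injected and contralateral hemispheres) were collected and flash-frozen at 0, 60, 120, 360 and 1440 min after dosing. Drug levels were measured by LC-MS; values are the mean of 2 or 3 mice per time point.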
# [5] = Steady-state brain distribution in wild-type and Mdr1a/b-/-Bcrp1-/- mice; assay type: in vivo, FVB mice
# How it was run: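 FVB wild-type and Mdr1a/b-/-Bcrp1-/- mice received the test compound for 48 h by intraperitoneal osmotic minipump at 5 µg/hr (pump stock 5 mg/mL in DMSO). Plasma and whole brain were flash-frozen. Brain was homogenised in 5% BSA, samples spiked with dasatinib internal standard and extracted in ethyl acetate, then assayed by positive-mode LC-MS/MS. Brain-to-plasma ratio reported as mean ± SD, n=4.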
# [6] = MALDI mass spectrometric imaging of drug distribution; assay type: in vivo, mice; conditions: thirty minutes after single 10 mg/kg IP dose
# How it was run: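 Tumour-bearing mice got one 10 mg/kg IP dose and were euthanised 30 min later. Brain, liver and tumour were snap-frozen; 12 µm cryosections went onto ITO slides, with sister sections for H&E. DHB matrix was sprayed on (160 mg/mL in methanol/0.2% TFA 70:30). Imaging used a 12 T FT-ICR MS, positive ion mode, m/z 100-2500, 250 shots per spot, 80 µm pixels (brain, liver) and 100 µm (flank tumour).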
# [7] = Tolerability of chronic rucaparib with TMZ; assay type: in vivo, mice; conditions: IP, with 50 mg/kg PO TMZ
# [8] = system: GBM14, GBM43, GBM59 intracranial xenografts; assay: Other orthotopic primary GBM xenograft lines, survival; assay type: in vivo, mice; conditions: three other primary GBM xenograft lines
# How it was run: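 Patient-derived GBM lines were kept by serial passage in mice and implanted intracranially. Mice with established tumours were randomised, 10 per group, to four arms: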
# PARP = PARP enzymatic activity in tissue homogenates after a single dose; assay type: in vivo, mice
# [9] = 60 minutes, single 1 mg/kg dose
smiles,measurement,setting,value
"Cc1ccc2c(=O)c3cccc(CC(=O)O)c3oc2c1C [DMXAA, 5,6-dimethylxanthenone-4-acetic acid]",effect on survival with intracranial GL261 tumors,GL261 tumors; intracranial,no survival extension
same,effect on subcutaneous GL261 tumors,GL261 tumors; subcutaneous,significantly delayed tumor growth
O=c1[nH]nc2c3c(cccc13)Oc1ccc(CN3CCC(O)CC3)cc1-2 [E7016],blood brain barrier penetration,[1],significantly penetrate the blood brain barrier
C=CCn1c(=O)c2cnc(Nc3ccc(N4CCN(C)CC4)cc3)nc2n1-c1cccc(C(C)(C)O)n1 [MK-1775],"sensitizing effect combined with temozolomide, flank models",GBM22; flank models,significant sensitizing effects
same,"sensitizing effect combined with temozolomide, GBM22",GBM22; orthotopic GBM22 (contrasted with flank),no sensitizing effect
"Cn1nnc2c(C(N)=O)ncn2c1=O [TMZ, temozolomide]",median survival,[2],68 days
same,Median time for tumor to exceed a 1000 mm^3 size endpoint,GBM12 flank xenografts,86 days
Cc1nc(Nc2ncc(C(=O)Nc3c(C)cccc3Cl)s2)cc(N2CCN(CCO)CC2)n1 [dasatinib],survival of tumor-bearing Mdr1a/b-/-Bcrp1-/- knockout mice compared to wild-type mice,PDGF-driven glioma,significant improvement in survival
COc1cc2nc(N3CCN(C(=O)c4ccco4)CC3)nc(N)c2cc1OC [prazosin],intracellular accumulation in BCRP1-overexpressing cells,[3],16.8±1.4 % of control
CNCc1ccc(-c2[nH]c3cc(F)cc4c3c2CCNC4=O)cc1 [rucaparib],intracellular accumulation in BCRP1-overexpressing cells,[3],14.5±5.2 % of control
same,concentration in contralateral brain hemisphere,[4]; [9],0.08 −M
same,concentration in liver,[4]; [9],11.05 −M
same,concentration in tumor-injected hemisphere,[4]; [9],0.35 −M
same,concentration in tumor-injected hemisphere,"[4]; 6 hours, single 1 mg/kg dose",0.23 −M
same,levels in normal brain,"[4]; by 360 minutes after injection, single 1 mg/kg dose",undetectable
same,half-life,"[4]; plasma, ip",1.5 h
same,half-life,"[4]; tumor-injected brain hemisphere, intraperitoneal",13 h
same,maximum plasma concentration relative to Cmax in humans (times lower),[4]; single 1 mg/kg dose in mice versus human Cmax of ref 12,about four-five
same,Kp at 48 h,"[5]; FVB, mouse, brain, ip, 5 µg/hr, brain to plasma ratio at steady state, Mdr1a/1b-/-;Bcrp1-/- (TKO) mice, 48-hour intraperitoneal infusion at 5 −g/hr, mean ± SD, n=4",1.61 ± 0.25
same,increase in the brain-to-plasma ratio in knockout versus wild-type mice,[5]; Mdr1a/b-/-Bcrp1-/- knockout mice,~20 fold
same,rucaparib distribution in flank tumors by MALDI-MSI,"[6]; GBM12 flank, n=2",homogeneous and high-level accumulation
same,rucaparib distribution in orthotopic tumors by MALDI-MSI,"[6]; GBM12 orthotopic, n=3",no appreciable rucaparib signal
same,rucaparib distribution in normal brain by MALDI-MSI,"[6]; adjacent normal brain, 10 mg/kg",no appreciable rucaparib signal; also recorded: below the limit of detection
same,highest dose tolerated for chronic administration,[7],1 mg/kg
same,potentiation of TMZ by rucaparib,[8],did not potentiate TMZ
same,PARP activity in normal brain (contralateral hemisphere),PARP; by 360 minutes after injection,recovered to baseline
same,PARP activity in liver,PARP; reduced for several hours after single 1 mg/kg dose,5 % of baseline
same,PARP activity in tumor-injected hemisphere,"PARP; remained suppressed at this level for 24 hours, single 1 mg/kg dose",50 % of baseline
C[C@]1(c2nc3c(C(N)=O)cccc3[nH]2)CCCN1 [veliparib],blood brain barrier penetration,[1],significantly penetrate the blood brain barrier

# Source: publication PMC4674360 (Molecular cancer therapeutics, 2015)
